The source of these data is ChEMBL document CHEMBL2417524, “Cytotoxic clerodane diterpenoids from the leaves and twigs of Casearia balansae” (J Nat Prod, 2013).

pIC50: −log10 of the molar value.

One assay relates to WI-38. The assay is described as follows: Cytotoxicity against human WI38 cells after 72 hrs by MTT assay. It is filed as cell-based. The conditions noted are these: WI-38, 72 h. Put shortly:
(§1)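 Antiproliferative screen on cancer lines PC3, DU145, SKOV3 and A549 and on normal human WI-38 fibroblasts. Paclitaxel was the positive control and DMSO the negative control. IC50 in μM reported as the mean of duplicate measurements.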

The subject of another assay is A549. The assay is described as follows: Cytotoxicity against human A549 cells after 72 hrs by MTT assay. It is filed as functional, cell-based. Conditions: A549, 72 h. The essentials:
as §1

Another assay concerns DU-145. As to the kind of experiment: Cytotoxicity against human DU145 cells after 72 hrs by MTT assay. It is filed as functional, cell-based. The conditions noted are these: DU-145, 72 h. Put shortly: as §1
The next assay has as its system SK-OV-3. The assay is described as follows: Cytotoxicity against human SKOV3 cells after 72 hrs by MTT assay. The format is functional, cell-based. Conditions: SK-OV-3, 72 h. Put shortly:
as §1

The subject of the next assay is PC-3. The assay is described as follows: Cytotoxicity against human PC3 cells after 72 hrs by MTT assay. The format is functional, cell-based. The conditions noted are these: PC-3, 72 h. The essentials: as §1

In the case of `C=CC(=C)CC[C@]1(C)[C@H]2CC(=O)C=C3[C@H](OC(=O)CCC)O[C@H](OC(C)=O)[C@@]32[C@H](OC)C[C@@H]1C` (relative stereo), the negative-log IC50 (pIC50) in the assay with WI-38 was 4.83; with A549, 4.95; with DU-145, 5.14; in the assay with SK-OV-3, 5.14; with PC-3, 5.34.

For `C=CC(=C)CC[C@]1(C)[C@H]2C[C@H]3C[C@@H]4[C@@H](OC(C)=O)O[C@H](O3)[C@@]42CC[C@@H]1C`, the pIC50 with WI-38 is 4.29; in the assay on A549, 4.62; in the assay with DU-145, 4.85; in the assay on SK-OV-3 it was 4.44; with PC-3, 5.25.

Consider `C=CC(=C)CC[C@]1(C)[C@H]2C[C@@H](OC(C)=O)C[C@@H]3[C@H](OC(C)=O)O[C@H](OC(C)=O)[C@@]32CC[C@@H]1C` (relative stereo), for which the pIC50 was 4.24 in the assay on WI-38; 4.18 with A549; 4.70 in the assay with DU-145; 4.42 in the assay with SK-OV-3; 4.44 with PC-3.

As to `C=CC(=C)CC[C@]1(C)[C@H]2C[C@H](OC(C)=O)C=C3[C@@H](OCC)O[C@H](OC(C)=O)[C@@]32[C@H](OC)C[C@@H]1C`, the pIC50 with WI-38 is 4.24; in the assay with A549, 4.34; with DU-145, 4.29; with SK-OV-3, 4.00; in the assay on PC-3, 4.33.

Consider `C=CC(=C)CC[C@]1(C)[C@H]2C[C@H](O)C[C@@H]3[C@H](OC(=O)CCC)O[C@H](OC(C)=O)[C@@]32CC[C@@H]1C`, for which the pIC50 in the assay with WI-38 is 4.24; with A549, 4.86; in the assay with DU-145, 4.17; in the assay on SK-OV-3, 4.60; with PC-3, 5.14.

Consider `C=CC(=C)CC[C@]1(C)[C@H]2C[C@H]3C[C@@H]4[C@H](OC(C)=O)O[C@H](O3)[C@@]42CC[C@@H]1C`, for which the pIC50 is 4.39 in the assay on WI-38; 4.71 in the assay with A549; 4.88 in the assay with DU-145; 4.51 in the assay on SK-OV-3; 5.21 in the assay with PC-3.

With `C=CC(=C)CC[C@]1(C)[C@H]2C[C@@H](OC(C)=O)C=C3[C@H](OC(C)=O)O[C@H](OC(C)=O)[C@@]32[C@H](OC)C[C@@H]1C`, the pIC50 with WI-38 was 4.88; with A549, 5.15; in the assay on DU-145, 5.37; in the assay with SK-OV-3 it was 5.21; in the assay with PC-3 it was 5.33.

On to `C=C(C)[C@@H](C)C[C@@H](O)[C@@H](C)[C@H]1CC[C@@]2(C)[C@@H]3CCC4=C(C[C@]35O[C@@H]5C[C@]12C)C(=O)C=CC4(C)C` (relative stereo), for which the pIC50 in the assay on WI-38 is 4.11; with A549, 4.42; with DU-145 it was 4.58; with SK-OV-3, 4.13; with PC-3, 4.65.

`C=CC(=C)CC[C@]1(C)[C@H]2C[C@H](OC(=O)C(C)CC)C=C3[C@H](OC(C)=O)O[C@H](OC(C)=O)[C@@]32[C@H](O)C[C@@H]1C` (relative stereo): the negative-log IC50 (pIC50) was 5.01 in the assay on WI-38; 5.24 in the assay with A549; 5.37 in the assay on DU-145; 5.29 in the assay on SK-OV-3; 5.35 in the assay with PC-3.

`C=CC(=C)CC[C@]1(C)[C@H](C)CC[C@@]23[C@@H](OC(C)=O)O[C@H](OC(C)=O)[C@@H]2C[C@H](O)C[C@@H]13` (relative stereo): the pIC50 in the assay with WI-38 is 4.58; in the assay with A549, 4.82; in the assay with DU-145, 5.18; in the assay on SK-OV-3, 4.75; in the assay with PC-3, 5.09.

Regarding `C=CC(=C)CC[C@]1(C)[C@H]2C[C@@H](OC(C)=O)C=C3[C@@H](OCC)O[C@H](OC(C)=O)[C@@]32[C@H](OC)C[C@@H]1C` (relative stereo), the pIC50 in the assay with WI-38 was 4.25; in the assay on A549, 4.27; in the assay on DU-145 it was 4.33; in the assay on SK-OV-3 it was 4.44; in the assay on PC-3 it was 4.47.

`C=CC(=C)CC[C@]1(C)[C@H]2C[C@H](OC(=O)C(C)CC)C=C3[C@@H](OCC)O[C@H](OC(C)=O)[C@@]32[C@H](O)C[C@@H]1C` (relative stereo): the negative logarithm of the IC50 (pIC50) was 4.22 in the assay with WI-38; 4.30 in the assay on A549; 4.83 in the assay with DU-145; 4.82 with SK-OV-3; 4.33 with PC-3.

With `C=CC(=C)CC[C@]1(C)[C@H]2CC(=O)C=C3[C@H](OC(C)=O)O[C@H](OC(C)=O)[C@@]32[C@H](OC)C[C@@H]1C` (relative stereo), the pIC50 was 4.69 in the assay on WI-38; 4.88 with A549; 5.25 in the assay with DU-145; 4.75 with SK-OV-3; 5.19 with PC-3.

Consider `CC(=O)O[C@H]1C(=O)[C@@]2(C)[C@H]([C@H](OC(=O)c3ccccc3)[C@]3(O)C[C@H](OC(=O)[C@H](O)[C@@H](NC(=O)c4ccccc4)c4ccccc4)C(C)=C1C3(C)C)[C@]1(OC(C)=O)CO[C@@H]1C[C@@H]2O` [PACLITAXEL], for which the pIC50 was 7.30 in the assay with WI-38, 7.40 with DU-145 and 7.70 with PC-3.

Consider `C=CC(=C)CC[C@]1(C)[C@H]2C[C@@H](O)C[C@@H]3[C@H](OC(=O)CCC)O[C@H](OC(C)=O)[C@@]32CC[C@@H]1C` (relative stereo), for which the negative-log IC50 (pIC50) in the assay with WI-38 was 4.68; with A549 it was 4.79; in the assay on DU-145, 5.24; with SK-OV-3, 4.99; in the assay with PC-3, 5.20.

Regarding `C=CC(=C)CC[C@]1(C)[C@H]2C[C@H](OC(=O)C(C)CC)C=C3[C@H](OC(C)=O)O[C@@H](OC(C)=O)[C@@]32[C@H](OC)C[C@@H]1C` (relative stereo), the pIC50 was 4.88 in the assay with WI-38; 5.10 with A549; 5.32 in the assay with DU-145; 5.14 in the assay with SK-OV-3; 5.25 with PC-3.

With `C=CC(=C)CC[C@]1(C)[C@H]2C[C@H](OC(=O)C(C)CC)C=C3[C@H](OC(=O)CCC)O[C@H](OC(C)=O)[C@@]32[C@H](O)C[C@@H]1C` (stereo partly drawn) [CASEAMEMBRIN A], the pIC50 with WI-38 was 4.71; in the assay with A549, 4.80; in the assay on DU-145, 5.30; with SK-OV-3 it was 5.06; in the assay on PC-3, 4.98.
